ChEMBL document CHEMBL5385967, “Nitrogen-containing andrographolide derivatives with multidrug resistance reversal effects in cancer cells” (RSC Med Chem, 2024)

Assays:
L5178Y [1] = test: Antiproliferative activity against mouse L5178Y cells assessed as reduction in cell viability incubated for 72 hrs by MTT assay; type: functional, cell-based
In short: (§1)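 Parental L5178Y or human ABCB1-transfected L5178Y MDR subline kept under 60 ng mL−1 colchicine selection; McCoy's 5A, 10% heat-inactivated horse serum, 37 °C. 6 × 10^3 cells/well exposed to 2-fold serial dilutions from 100 μM for 72 h. MTT 4 h, SDS overnight, OD 540/630 nm. Triplicate; IC50 from curve fitting, mean ± SD.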

[2] = biological target: T1, ATP-dependent translocase ABCB1 (Homo sapiens, UniProt P08183); test: Modulation of human P-gp transfected in mouse L5178Y cells assessed as change in Rhodamine-123 efflux by measuring fluorescence activity ratio at 2 uM pretreated for 10 mins followed by Rhodamine-123 challenge for 20 mins by flow cytometry relative to parental mouse L5178Y cells; type: cell-based; conditions: 0.5 h, time 30 min
In short: (§2)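 PAR and MDR cells at 2 × 10^6 cells/mL in serum-free McCoy's 5A. Compound given 10 min at room temperature, then rhodamine-123 (5.2 μM final) for 20 min at 37 °C. Washed twice, resuspended in PBS, mean FL-1 read by flow cytometry. FAR = (MDR treated/untreated)/(PAR treated/untreated). Verapamil 20 μM positive control, DMSO 2% solvent control.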

[3] = Resistance ratio of IC50 for antiproliferative activity against multidrug resistant mouse L5178Y cells transfected with human ABCB1 to IC50 for antiproliferative activity against mouse L5178Y cells; type: functional
In short: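 RR = IC50(MDR)/IC50(PAR), IC50s from the 72 h MTT assay: 2-fold dilutions from 100 μM, 6 × 10^3 cells/well, triplicate. Collateral sensitivity taken as RR < 0.5; RR < 1 counted as selectivity toward resistant cells.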

L5178Y [4] = test: Reversal of multidrug resistance in multidrug resistant mouse L5178Y cells transfected with human ABCB1 assessed as reduction in cell viability incubated for 72 hrs by MTT assay; type: functional, cell-based; in short: as §1
[5] = biological target: T1, ATP-dependent translocase ABCB1; test: Modulation of human P-gp transfected in mouse L5178Y cells assessed as change in Rhodamine-123 efflux by measuring fluorescence activity ratio at 20 uM pretreated for 10 mins followed by Rhodamine-123 challenge for 20 mins by flow cytometry relative to parental mouse L5178Y cells; type: cell-based; conditions: 0.5 h, time 30 min
[6] = biological target: T1, ATP-dependent translocase ABCB1; test: Modulation of human P-gp transfected in mouse L5178Y cells assessed as change in Rhodamine-123 efflux by measuring fluorescence activity ratio at 0.2 uM pretreated for 10 mins followed by Rhodamine-123 challenge for 20 mins by flow cytometry relative to parental mouse L5178Y cells; type: cell-based; conditions: 0.5 h, time 30 min; in short: as §2
L5178Y [7] = test: Synergistic antiproliferative activity against multidrug resistant mouse L5178Y cells transfected with human ABCB1 assessed as combination index incubated for 72 hrs in presence of doxorubicin by MTT assay; type: functional
In short: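 Checkerboard in MDR cells, 6 × 10^3 cells/well. Doxorubicin in serial dilutions from 8.6 μM, crossed with modifier dilutions whose start level was set from its IC50. 72 h at 37 °C under CO2, growth read by MTT. Curves fitted by the median-effect equation; CI reported at 50% inhibition, mean ± SD.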

T1 sequence (P08183 whole entry): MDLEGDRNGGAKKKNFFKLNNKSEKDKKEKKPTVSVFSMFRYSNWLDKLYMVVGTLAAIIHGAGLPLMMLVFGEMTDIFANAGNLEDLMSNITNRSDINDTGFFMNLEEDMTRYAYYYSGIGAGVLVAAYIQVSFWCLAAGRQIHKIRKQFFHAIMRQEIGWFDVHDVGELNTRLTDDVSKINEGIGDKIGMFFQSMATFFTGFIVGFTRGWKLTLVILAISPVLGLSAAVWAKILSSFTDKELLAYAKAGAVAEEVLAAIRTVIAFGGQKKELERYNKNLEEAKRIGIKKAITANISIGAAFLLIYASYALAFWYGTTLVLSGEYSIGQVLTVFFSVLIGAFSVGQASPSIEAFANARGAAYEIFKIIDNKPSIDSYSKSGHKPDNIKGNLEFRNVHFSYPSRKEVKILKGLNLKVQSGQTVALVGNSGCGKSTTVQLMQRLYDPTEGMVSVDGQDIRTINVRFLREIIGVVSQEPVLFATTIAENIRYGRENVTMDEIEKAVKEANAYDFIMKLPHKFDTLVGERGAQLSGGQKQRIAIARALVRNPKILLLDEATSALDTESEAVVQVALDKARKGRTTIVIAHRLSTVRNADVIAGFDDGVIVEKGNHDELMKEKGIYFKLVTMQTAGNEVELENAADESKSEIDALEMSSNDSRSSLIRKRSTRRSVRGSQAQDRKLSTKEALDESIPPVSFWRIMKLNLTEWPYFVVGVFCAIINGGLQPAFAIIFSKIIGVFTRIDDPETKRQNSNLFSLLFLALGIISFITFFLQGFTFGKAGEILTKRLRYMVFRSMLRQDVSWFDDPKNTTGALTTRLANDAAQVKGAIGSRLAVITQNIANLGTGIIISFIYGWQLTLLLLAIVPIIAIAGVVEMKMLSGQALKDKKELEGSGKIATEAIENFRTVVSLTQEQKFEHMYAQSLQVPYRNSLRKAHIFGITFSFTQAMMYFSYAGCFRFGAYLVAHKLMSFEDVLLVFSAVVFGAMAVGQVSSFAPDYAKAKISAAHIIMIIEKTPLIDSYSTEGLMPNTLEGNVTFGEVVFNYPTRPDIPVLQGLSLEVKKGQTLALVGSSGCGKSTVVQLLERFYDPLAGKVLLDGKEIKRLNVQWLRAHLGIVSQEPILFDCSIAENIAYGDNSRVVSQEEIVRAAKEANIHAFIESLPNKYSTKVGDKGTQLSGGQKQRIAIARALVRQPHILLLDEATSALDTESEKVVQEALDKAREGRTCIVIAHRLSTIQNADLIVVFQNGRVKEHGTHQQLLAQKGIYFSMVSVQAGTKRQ

Structure (SMILES)	IC50 (L5178Y [1]) [µM]	Ratio [2]	Ratio [3]	IC50 (L5178Y [4]) [µM]	Ratio [5]	Ratio [6]	CI (L5178Y [7])
C=C1CC[C@@H]2[C@](C)(COC(C)=O)[C@H](OC(C)=O)CC[C@@]2(C)[C@@H]1C/C=C1/C(=O)OC[C@H]1OC(C)=O	13.3	1.95	1.45	19.2	38.65	–	–
C=C1CC[C@@H]2[C@](C)(COC(C)=O)[C@H](OC(C)=O)CC[C@@]2(C)[C@@H]1C[C@H](NNC(=O)c1ccc(Cl)cc1)C1=CCOC1=O	14.2	3.36	0.64	9.04	–	1.56	<1
C=C1CC[C@@H]2[C@](C)(COC(C)=O)[C@H](OC(C)=O)CC[C@@]2(C)[C@@H]1C[C@H](NNC(=S)Nc1cccc2ccccc12)C1=CCOC1=O	52.9	14.29	0.97	51.3	33.46	–	–
C=C1CC[C@@H]2[C@](C)(COC(C)=O)[C@H](OC(C)=O)CC[C@@]2(C)[C@@H]1C[C@H](NNC(=S)Nc1ccccc1)C1=CCOC1=O	51.7	7.9	–	> 100	55.07	–	–
C=C1CC[C@@H]2[C@](C)(COC(C)=O)[C@H](OC(C)=O)CC[C@@]2(C)[C@@H]1C[C@H](NNC(=O)c1ccco1)C1=CCOC1=O	11.1	4.28	1.38	15.3	–	2.32	<1
C=C1CC[C@@H]2[C@](C)(COC(C)=O)[C@H](OC(C)=O)CC[C@@]2(C)[C@@H]1C[C@H](NNC(=O)c1ccc(N)cc1)C1=CCOC1=O	12.3	0.48	0.44	5.47	–	0.48	<1
C=C1CC[C@@H]2[C@](C)(COC(C)=O)[C@H](OC(C)=O)CC[C@@]2(C)[C@@H]1C[C@H](NNC(=S)Nc1ccc([N+](=O)[O-])cc1)C1=CCOC1=O	16.1	27.27	3.4	54.8	51.95	–	–
C=C1CC[C@@H]2[C@](C)(COC(C)=O)[C@H](OC(C)=O)CC[C@@]2(C)[C@@H]1C[C@H](NNC(=S)Nc1ccc(C)cc1)C1=CCOC1=O	36.1	18.86	1.31	47.4	60.26	–	–
C=C1CC[C@@H]2[C@](C)(COC(C)=O)[C@H](OC(C)=O)CC[C@@]2(C)[C@@H]1C[C@H](NNC(=S)Nc1ccccc1C)C1=CCOC1=O	56.9	1.06	1.42	81	37.12	–	–
C=C1CC[C@@H]2[C@](C)(COC(C)=O)[C@H](OC(C)=O)CC[C@@]2(C)[C@@H]1C[C@H](NNC(=O)c1ccc(C(F)(F)F)cc1)C1=CCOC1=O	6.74	2.27	1.75	11.8	–	0.37	<1
C=C1CC[C@@H]2[C@](C)(COC(C)=O)[C@H](OC(C)=O)CC[C@@]2(C)[C@@H]1C[C@H](NNC(=S)NC(C)(C)C)C1=CCOC1=O	60.1	1.2	0.9	54.2	43.52	–	–
C=C1CC[C@@H]2[C@](C)(COC(C)=O)[C@H](OC(C)=O)CC[C@@]2(C)[C@@H]1C[C@@H](NNC(=O)c1ccc(C(F)(F)F)cc1)C1=CCOC1=O	14.2	5.19	1.08	15.3	–	1.63	<1
C=C1CC[C@@H]2[C@](C)(COC(C)=O)[C@H](OC(C)=O)CC[C@@]2(C)[C@@H]1C[C@H](NNC(=S)Nc1ccccc1F)C1=CCOC1=O	52.6	1.03	1.33	70	79.33	–	–
C=C1CC[C@@H]2[C@](C)(COC(C)=O)[C@H](OC(C)=O)CC[C@@]2(C)[C@@H]1C[C@H](NNC(=O)c1cccnc1)C1=CCOC1=O	12.5	0.32	0.94	11.8	–	0.49	<1
C=C1CC[C@@H]2[C@](C)(COC(C)=O)[C@H](OC(C)=O)CC[C@@]2(C)[C@@H]1C[C@H](NNC(=O)OCc1ccc(OC)cc1)C1=CCOC1=O	17.7	1.21	1.32	23.4	64.99	–	<1
C=C1CC[C@@H]2[C@](C)(COC(C)=O)[C@H](OC(C)=O)CC[C@@]2(C)[C@@H]1C[C@H](NNC(=S)NCc1ccccc1)C1=CCOC1=O	66.9	1.71	1.01	67.6	57.14	–	–
C=C1CC[C@@H]2[C@](C)(COC(C)=O)[C@H](OC(C)=O)CC[C@@]2(C)[C@@H]1C[C@H](NNC(=S)N(C)C)C1=CCOC1=O	29.1	58.18	1.4	40.9	61.3	–	–
C=C1CC[C@@H]2[C@](C)(COC(C)=O)[C@H](OC(C)=O)CC[C@@]2(C)[C@@H]1C[C@H](NNC(=S)Nc1ccc(CC)cc1)C1=CCOC1=O	38.9	61.3	–	> 100	79.48	–	–
C=C1CC[C@@H]2[C@](C)(COC(C)=O)[C@H](OC(C)=O)CC[C@@]2(C)[C@@H]1C[C@H](NNC(=S)NCc1ccco1)C1=CCOC1=O	50.1	1.27	1.43	71.5	31.12	–	–
C=C1CC[C@@H]2[C@](C)(COC(C)=O)[C@H](OC(C)=O)CC[C@@]2(C)[C@@H]1C[C@H](NNC(=S)NC)C1=CCOC1=O	44.4	0.88	1.16	51.3	41.85	–	–
C=C1CC[C@@H]2[C@](C)(COC(C)=O)[C@H](OC(C)=O)CC[C@@]2(C)[C@@H]1C[C@H](NNC(=O)c1cccs1)C1=CCOC1=O	15.5	1.89	0.96	15	–	0.54	<1
C=C1CC[C@@H]2[C@](C)(COC(C)=O)[C@H](OC(C)=O)CC[C@@]2(C)[C@@H]1C[C@H](NNC(=S)NC1CCCCC1)C1=CCOC1=O	75.7	18.13	0.89	67.4	64.94	–	–
C=C1CC[C@@H]2[C@](C)(COC(C)=O)[C@H](OC(C)=O)CC[C@@]2(C)[C@@H]1C[C@H](NNC(=S)NCCN1CCOCC1)C1=CCOC1=O	61.5	1.37	0.96	58.7	50.23	–	–
C=C1CC[C@@H]2[C@](C)(COC(C)=O)[C@H](OC(C)=O)CC[C@@]2(C)[C@@H]1C[C@H](NNc1ccc(Br)cn1)C1=CCOC1=O	20.6	16.12	0.58	12	–	2.34	0.21
C=C1CC[C@@H]2[C@](C)(CO)[C@H](O)CC[C@@]2(C)[C@@H]1C/C=C1/C(=O)OC[C@H]1O [ANDROGRAPHOLIDE]	14.5	0.96	1.03	15	0.82	–	<1
COc1cccc2c1C(=O)c1c(O)c3c(c(O)c1C2=O)C[C@@](O)(C(=O)CO)C[C@@H]3O[C@H]1C[C@H](N)[C@H](O)[C@H](C)O1 [DOXORUBICIN]	0.07	–	95.43	6.82	–	–	–
